Measurements gathered from unrelated publications.

`COCCOC(=O)C1=C(C)NC(C)=C(C(=O)OC(C)C)C1c1cccc([N+](=O)[O-])c1` (stereo not drawn) gave an AUC(0-inf) of 573 ng·h/mL (male Sprague-Dawley rat, plasma; intravenous, 3 mg/kg).
`Oc1c(Br)cc(Cl)c2cccnc12` has an AUC(0-inf) of 1200 ng·h/mL (Sprague-Dawley rat, plasma; intravenous, 2 mg/kg).
With `COc1nc(-c2cc(C)c(N[C@@H](C)c3cc(F)cc(F)c3)nn2)ccc1-n1cnc(C)c1` the AUC(0-inf) was 6710 ng·h/mL (male Sprague-Dawley rat, plasma; intravenous, 1 mg/kg, single dose).
`COc1ccc2c(Cc3ccccc3F)c3[n+](cc2c1OC)CCc1cc2c(cc1-3)OCO2.[Br-]` gave an AUC(0-inf) of 125 ng·h/mL (rat, plasma; intravenous, 5 mg/kg).
`COc1ccc(C(C)=O)c(O)c1` gave an AUC(0-inf) of 38600 ng·h/mL (male Sprague-Dawley rat, plasma; oral, 100 mg/kg).
`C#Cc1cccc(Nc2ncnc3cc(OCCOC)c(OCCOC)cc23)c1` has an AUC(0-inf) of 9260 ng·h/mL (male Sprague-Dawley rat, plasma; oral, 12 mg/kg, single dose).
For `COc1ccc2c(Cc3ccccc3F)c3n(c(=O)c2c1OC)CCc1cc2c(cc1-3)OCO2`, the AUC(0-inf) was 7960 ng·h/mL (rat, plasma; oral, 5 mg/kg).
With `CCc1cc(C(=O)NC)c2nccc(N3CCc4c(cc(Cn5ccnc5)cc4-c4cn(C)nc4C(F)(F)F)C3=O)c2c1` the AUC(0-inf) was 117000 ng·h/mL (male Sprague-Dawley rat, plasma; oral, 100 mg/kg).
With `O=C(Nc1ccc(-c2nc(-c3ccc(Cl)cc3)no2)cc1)C1CC(=O)N(Cc2ccco2)C1` (stereo not drawn) the AUC(0-inf) was 12500 ng·h/mL (male Wistar rat, brain; intraperitoneal, 10 mg/kg).
With `CCOC(=O)[C@@]12C[C@@H]1[C@@H](n1ccc3c(NC)nc(C#Cc4ccc(Cl)s4)nc31)[C@H](O)[C@@H]2O` the AUC(0-inf) was 172 ng·h/mL (male Sprague-Dawley rat, plasma; oral, 3 mg/kg).
The AUC(0-inf) of `COc1cc2c3c(n(CCCN4CCOCC4)c(=O)c2cc1OC)-c1cc2c(cc1C3=O)OCO2` is reported as 421 ng·h/mL (male Fischer 344 rat, plasma; intravenous, 24 mg/m², single dose).
With `O=C(Nc1cc(F)c(F)c(F)c1)c1ccc(F)c(S(=O)(=O)NCc2cccc(B(O)O)c2)c1` the AUC(0-inf) was 37.6 ng·h/mL (male Sprague-Dawley rat, plasma; oral, 20 mg/kg).
With `CCc1nc(C(N)=O)c(Nc2ccc(N3CCC(N4CCN(C)CC4)CC3)c(OC)c2)nc1NC1CCOCC1` the AUC(0-inf) was 11500 ng·h/mL (male Sprague-Dawley rat, plasma; oral, 10 mg/kg).
For `CCc1cc(OC)c2nccc(N3CCc4c(cc(Cn5ccnc5)cc4-c4cn(C)nc4C(F)(F)F)C3=O)c2c1`, the AUC(0-inf) was 955 ng·h/mL (male Sprague-Dawley rat, plasma; intravenous, 3 mg/kg).
`Cc1c(-c2ccccc2)cccc1N1C(=O)c2cc(CN[C@H](C(=O)O)C(C)O)c(OCc3cccc(C#N)c3)cc2C1=O` (stereo partly drawn) gave an AUC(0-inf) of 100 ng·h/mL (Sprague-Dawley rat, plasma; oral, 50 mg/kg).
